Experimental data from paper PMC2812011 (Cancer cell, 2009).

Experiments:
[1] = test system: DU145, MDAH2774, and MDA-MB-468 cells; assay: 72 h viability assay in solid tumor cell lines; type: cell-based; conditions: Homo sapiens
panel of 82 kinases = assay: Kinase selectivity panel of 82 kinases; type: biochemical; conditions: 0.10 µM, at or near Km for ATP; count includes Jak2
How it was run: (§1)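 Kinase selectivity panel of 82 kinases chosen to span the kinome by binding-site similarity and gatekeeper residue. Each kinase was assayed with ATP at or near its Km. The test compound was tested at three concentrations: 0.01, 0.10 and 1.0 µM. Percent inhibition was scored, and kinases inhibited by more than 50% were counted.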

Aurora A = Aurora A in kinase panel; type: biochemical
How it was run: as §1

MDAH2774 xenografts = assay: MDAH2774 xenograft tumor growth; type: in vivo, mice; conditions: 26 d, p < 0.001, n=10
MEF-Stat3-YFP tumors = assay: MEF-Stat3-YFP tumor growth in athymic mice; type: in vivo; conditions: 50 mg/kg p.o. once daily, relative to vehicle; p = 0.001, n=6
[2] = test system: 786-0 xenografts expressing Stat3C; assay: 786-0 Stat3C xenograft tumor growth; type: in vivo, mice; conditions: 786-0 expressing Stat3C, 50 mg/kg, 41 d
pStat3 Tyr705 [3] = assay: Pharmacodynamics in xenograft tumor lysates and sections; type: in vivo, mice
[4] = test system: 786-0 renal cell carcinoma vector control xenografts; assay: 786-0 vector control xenograft tumor growth; type: in vivo, mice; conditions: 50 mg/kg, 41 d, p = 0.038, n = 10
MDA-MB-468 xenografts = assay: MDA-MB-468 xenograft tumor growth; type: in vivo, mice; conditions: MDA-MB-468, 50 mg/kg p.o. once daily, 30 d; p < 0.001, n=7
TEL-Tyk2 = assay: Stat5 phosphorylation in Ba/F3 TEL-Tyk2 cells; type: cell-based; conditions: at or below 1 µM
TEL-Jak3 = assay: Stat5 phosphorylation in Ba/F3 TEL-Jak3 cells; type: cell-based; conditions: at or below 1 µM
TEL-Jak2 = TEL-Jak2 (Homo sapiens, UniProt O60674+P41212); assay: Stat5 phosphorylation in Ba/F3 TEL-Jak2 cells; type: cell-based
Sequence of TEL-Jak2 (O60674 849-1132 limits assumed, one chain of several): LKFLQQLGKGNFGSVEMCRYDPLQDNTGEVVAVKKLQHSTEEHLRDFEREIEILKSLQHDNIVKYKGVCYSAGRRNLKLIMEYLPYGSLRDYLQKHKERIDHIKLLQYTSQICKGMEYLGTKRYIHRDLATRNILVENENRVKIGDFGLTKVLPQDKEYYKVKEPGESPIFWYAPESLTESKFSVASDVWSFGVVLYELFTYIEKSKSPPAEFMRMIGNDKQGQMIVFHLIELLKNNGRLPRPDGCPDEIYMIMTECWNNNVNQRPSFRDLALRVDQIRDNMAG

DU145 xenografts = assay: DU145 xenograft tumor growth; type: in vivo, mice; conditions: DU145, 50 mg/kg p.o. once daily, 26 d; p < 0.001, n=7
Jak1 = conditions: enzymatic assays, at Km ATP
TEL-Jak1 = assay: Stat5 phosphorylation in Ba/F3 TEL-Jak1 cells; type: cell-based; conditions: at or below 1 µM
Jak2 kinase = Jak2 kinase (Homo sapiens, UniProt O60674); assay: Jak2 kinetic studies; type: biochemical
Sequence of Jak2 kinase (O60674 808-1132): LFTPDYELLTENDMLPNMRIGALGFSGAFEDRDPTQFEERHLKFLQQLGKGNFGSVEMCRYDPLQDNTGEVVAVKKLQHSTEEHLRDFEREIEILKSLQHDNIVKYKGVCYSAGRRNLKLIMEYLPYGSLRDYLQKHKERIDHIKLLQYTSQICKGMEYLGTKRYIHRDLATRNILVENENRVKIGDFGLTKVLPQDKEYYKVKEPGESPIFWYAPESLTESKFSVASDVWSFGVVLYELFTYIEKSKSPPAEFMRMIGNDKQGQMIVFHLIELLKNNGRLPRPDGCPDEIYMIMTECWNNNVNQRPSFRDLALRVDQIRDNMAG

pStat3 Tyr705 [5] = assay: pStat3 in MEF-Stat3-YFP tumor lysates; type: in vivo, mice; conditions: 2 h post treatment, 50 mg/kg
LN-17 cells = assay: LN-17 prostate cancer cells: pStat3, MTS viability, Annexin V; type: cell-based, human
pStat3 Tyr705 [6] = assay: Constitutive pStat3 in DU145, MDA-MB-468 and MDAH2774 cells; type: cell-based, human; conditions: 2 h, DU145, MDA-MB-468, MDAH2774

Cc1cc(Nc2nc(N[C@@H](C)c3ncc(F)cn3)ncc2Cl)n[nH]1 [AZD1480]
GI50 [1]: 2400 to 5400 nM | kinases inhibited by greater than 50% (panel of 82 kinases): 11/82 | Aurora A enzyme activity (Aurora A): inhibited | growth inhibition (MDAH2774 xenografts; MDAH2774, 10 mg/kg twice daily p.o.): 71% | growth inhibition (MDAH2774 xenografts; MDAH2774, 30 mg/kg twice daily p.o., tumor regression): 139% | tumor growth inhibition (MEF-Stat3-YFP tumors): 58% | growth inhibition [2]: no growth inhibition | lethal toxicity or weight loss (doses tested, 26 days of dosing): No lethal toxicity or weight loss | red blood cell counts (mouse, in vivo, 10 mg/kg): no changes | red blood cell counts decrease (mouse, in vivo, 30 mg/kg): approximately 13% | pHisH3 staining (mitotic marker) (pStat3 Tyr705 [3]; MDAH2774 xenografts, 30 mg/kg, up to 16h post-dose): No modulation | recovery of pStat3 Tyr705 expression (pStat3 Tyr705 [3]; by 16 h after single 30 mg/kg dose, MDAH2774 xenografts): fully recovered | duration of significant inhibition of pStat3 (pStat3 Tyr705 [3]; single dose of 30 mg/kg, MDAH2774 xenografts): > 10 h | expression of p44/42 pMAPK and pAKT Ser473 in tumors (pStat3 Tyr705 [3]; treated tumors compared to control animals): No significant change | inhibition of pStat3 Tyr705 in tumor lysates (pStat3 Tyr705 [3]; xenografts harvested 2 h post treatment): Complete inhibition | growth inhibition [4]: 48% | growth inhibition (MDA-MB-468 xenografts): 111% | inhibition of STAT5 phosphorylation (TEL-Tyk2): little or no inhibition | inhibition of STAT5 phosphorylation (TEL-Jak3): little or no inhibition | IC50 (TEL-Jak2): 46 nM | growth inhibition (DU145 xenografts): 81% | Jak2 selectivity over Jak1 (Jak1): marginal selectivity over Jak1 | inhibition of STAT5 phosphorylation (TEL-Jak1): little or no inhibition | Ki (Jak2 kinase): 0.26 nM | pStat3 Tyr705 in tumors (pStat3 Tyr705 [5]): abolished | pStat3 Tyr705 (LN-17 cells; 24 h): Dose-dependent inhibition | apoptotic markers Annexin V and PARP cleavage (LN-17 cells; 72 h): dose-dependent increase | viability (LN-17 cells; MTS, 72 h, charcoal-stripped FBS): loss of viability | inhibition of constitutive pStat3 Tyr705 (pStat3 Tyr705 [6]; 0.1 µM): Significant inhibition | inhibition of constitutive pStat3 Tyr705 (pStat3 Tyr705 [6]; 0.25 –0.5 µM): near ablation of signal
